Assay [1] has as its target DNA polymerase beta (Rattus norvegicus) (UniProt P06766). As to the kind of experiment: Inhibition of rat recombinant DNA polymerase beta expressed in Escherichia coli JMpbeta5 cells assessed as incorporation of [3H]dTTP into poly(dA)/oligo(dT)18 DNA-template primer at 100 uM after 60 mins. Put shortly:
(§1)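 Single-concentration screen at 100 μM. Compound was dissolved in DMSO and sonicated 30 s. Enzyme (0.05 unit of calf thymus pol α or E. coli-expressed rat pol β) was preincubated 10 min at 0 °C in Tris-HCl pH 7.5/DTT/glycerol/EDTA. Reaction with poly(dA)/oligo(dT)18 and [3H]dTTP ran 60 min at 37 °C. Activity given as percent of no-inhibitor control.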

Assay [2] in a line: (§2) Inhibition of calf thymus DNA polymerase alpha assessed as incorporation of [3H]dTTP into poly(dA)/oligo(dT)18 DNA-template primer after 60 mins. Also noted: species or system Bos taurus. The method in brief:
(§3)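 Pol α from calf thymus, purified by immunoaffinity column. Rat pol β expressed in E. coli JMpβ5. Template-primer poly(dA)/oligo(dT)18 (A/T 2:1) with [3H]dTTP (43 Ci/mmol). Each enzyme (0.05 unit) was preincubated with compound for 10 min at 0 °C in 50 mM Tris-HCl pH 7.5 with 1 mM DTT, 50% glycerol and 0.1 mM EDTA. Reaction ran 60 min at 37 °C. Activity relative to no-inhibitor control; IC50 from dose-response curves.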

The species named for assay [3] is Bos taurus. In words: Inhibition of calf thymus DNA polymerase alpha assessed as incorporation of [3H]dTTP into poly(dA)/oligo(dT)18 DNA-template primer at 100 uM after 60 mins. The method in brief: as §1
In assay [4] the test system is HCT-116. In words: Cytotoxicity against human HCT116 cells assessed as inhibition of cell proliferation after 24 hrs by WST-1 assay. In kind it is functional, cell-based. The following applies: HCT-116, 24 h. Put shortly:
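HCT116 cells from ATCC, grown in McCoy's 5A with 10% FBS, penicillin and streptomycin at 37 °C under 5% CO2. Plated at 1 × 10^4 cells per well with compound at 10 and 100 μM for 24 h. Viability read by WST-1. IC50 given as mean ± SD of five independent experiments.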
Background: Tetrazolium dyes change colour on reduction, which living cells bring about.

The target of assay [5] is DNA polymerase beta (Rattus norvegicus, UniProt P06766). As to the kind of experiment: (§4) Inhibition of rat recombinant DNA polymerase beta expressed in Escherichia coli JMpbeta5 cells assessed as incorporation of [3H]dTTP into poly(dA)/oligo(dT)18 DNA-template primer after 60 mins. The method in brief:
as §3

For assay [6], the species on record is Bos taurus. The description is as §2. Put shortly: as §3
The target in assay [7] is DNA polymerase beta (Rattus norvegicus) (UniProt P06766). The assay is described as §4. Put shortly: as §3

Calls of active or inactive are those of the source. The rule behind the calls is not given here.

The values that follow come from ChEMBL document CHEMBL3286157, “Polyketides from the cultured lichen mycobiont of a Vietnamese Pyrenula sp” (J Nat Prod, 2014).

For orientation: IC50 means the concentration at which inhibition is half-maximal.

`C=C1[C@@H]([C@H](C)CC)O[C@H](/C=C/C=C/C(=O)O)[C@@H](O)[C@H]2[C@@H]3CC=C(C)C[C@H]3C=C(C)[C@@]12O`: the inhibition entry in assay [1] and in assay [3] was “Active” throughout. Besides, the concentration for half-maximal inhibition (IC50) in assay [2], in assay [4] and in assay [5] was over 100 µM each time.
On to `CC1=CC[C@@H]2[C@H](C=C(C)[C@H]3[C@]4(C)OCC[C@@H](C)[C@H]4O[C@H](/C=C/C=C/C(=O)O)[C@@H](O)[C@@]23O)C1`, for which the inhibition result in assay [1] and in assay [3] was “Active” in each case. For the same compound, the half-inhibitory concentration (IC50) in assay [2], in assay [4] and in assay [5] was over 100 µM throughout.
For the compound `C[C@@]1(CO)[C@H](O)CC[C@@]2(C)[C@H]1CC[C@H]1C[C@@H]3C[C@@]12CC[C@]3(O)CO` [APHIDICOLIN], the IC50 was 19.6 µM in assay [2], 9 µM in assay [4] and over 100 µM in assay [5].
Consider `C=C1[C@@H]2C(C)=C[C@@H]3CC(C)=CC[C@H]3[C@@H]2[C@H](O)[C@@H](/C=C/C=C/C(=O)O)O[C@@H]1[C@H](C)CC`, for which the inhibition result in assay [1] and in assay [3] was “Active” throughout. The inhibition result in assay [6] and in assay [7] was “Dose-dependent effect” each time. The 50% inhibitory concentration (IC50) amounted to 17.3 µM in assay [2], 26.1 µM in assay [4] and 19.5 µM in assay [5].
As to `CC1=CC[C@H]2[C@@H]3[C@H](O)[C@@H](/C=C/C=C/C(=O)O)O[C@@H]4[C@H](C)CCO[C@@]4(C)[C@@H]3C(C)=C[C@@H]2C1`, the inhibition entry in assay [1] and in assay [3] was “Active” each time. Besides, the results for the IC50 in assay [2], in assay [4] and in assay [5] were 47.2 µM, 74.8 µM and 37.9 µM, respectively.
Turning to `Cc1cn([C@H]2CC[C@@H](COP(=O)(O)OP(=O)(O)OP(=O)(O)O)O2)c(=O)[nH]c1=O`, the values for the IC50 in assay [2], in assay [4] and in assay [5] were over 100 µM, over 100 µM and 30.8 µM, respectively.
In the case of `CC[C@@H](C)[C@H]1O[C@]1(C)[C@@H]1C(C)=C[C@@H]2CC(C)=CC[C@H]2[C@@H]1/C=C/C=C/C=C/C(=O)O`, the inhibition entry in assay [1] and in assay [3] was “Active” each time. In addition, the inhibition entry in assay [6] and in assay [7] was “Dose-dependent effect” each time. Besides, the IC50 in assay [2] was 8.1 µM; in assay [4] it was 6.4 µM; in assay [5], 9.5 µM.
With `CC[C@@H](C)[C@H]1O[C@H](/C=C/C=C/C(=O)O)[C@@H](O)[C@@]2(O)[C@@H]3CC=C(C)C[C@H]3C=C(C)[C@H]2[C@]1(C)O`, the inhibition entry in assay [1] and in assay [3] was “Active” in each case. Besides, the IC50 in assay [2], in assay [4] and in assay [5] was over 100 µM each time.
